NPY-Y2 PAM-ag: potentiators or agonists of human neuropeptide Y receptor Y2 | cells expressing NPY-Y2, potentiator/agonist read-out | activation, % at 3.6 µM | 0.45% of 220,000 active | AID 1359 | P49146; in the data active means activation above about 27%;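 further: cells stimulated with NPY near EC25 plus isoproterenol at EC100; 0% = vehicle plus submaximal agonist and 100% = vehicle plus saturating agonist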
NPY Y2 blocker: antagonists of human neuropeptide Y receptor Y2; P49146; AID 793; inhibition, % at 2.7 µM; 0.99% of 140,000 active; NPY-Y2 expressing cells, antagonist mode; in the data active means inhibition above about 17%;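 further: 0% = vehicle with agonist challenge and 100% = reference antagonist with challenge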
INS promoter inh: TRM-6 insulin promoter activity inhibition. TRM-6 cells, insulin promoter-eGFP reporter, imaging; reporter expression induced with tamoxifen. 0.9% of 130,000 active. inhibition, % at 2 µM;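 active means inhibition above the mean plus 3 SD, with well images judged a real hit on visual review, cut at about 60% in these data, passing the limit was not always enough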
NPY1 pot ag: potentiators or agonists of human neuropeptide Y receptor Y1; activation, % at 3.6 µM; NPY-Y1 expressing cells, potentiator/agonist activation; 0.37% of 220,000 active; in the data active means activation above about 33%, passing the limit was not always enough;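 further: cells stimulated with NPY at EC10 then isoproterenol at EC100; 0% = low agonist plus stimulus and 100% = saturating agonist plus stimulus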
Target sequence (P25929 whole entry, looked up): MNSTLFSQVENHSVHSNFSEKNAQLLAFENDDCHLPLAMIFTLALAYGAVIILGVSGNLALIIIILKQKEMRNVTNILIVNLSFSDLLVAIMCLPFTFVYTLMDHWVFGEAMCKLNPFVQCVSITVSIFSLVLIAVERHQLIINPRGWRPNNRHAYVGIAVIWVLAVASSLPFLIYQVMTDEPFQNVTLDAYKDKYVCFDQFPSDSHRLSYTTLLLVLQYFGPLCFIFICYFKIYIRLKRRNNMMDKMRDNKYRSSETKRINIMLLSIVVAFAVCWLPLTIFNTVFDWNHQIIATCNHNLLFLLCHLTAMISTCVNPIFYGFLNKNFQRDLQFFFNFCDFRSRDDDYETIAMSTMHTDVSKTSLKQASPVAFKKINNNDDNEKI
NPY-Y1 antag: NPY-Y1 (human) receptor antagonism | inhibition, % at 3.6 µM | AID 1040 | P25929 | HEK293-CNG Y1 cells, membrane potential fluorescence; NPY at EC95, then isoproterenol | 1% of 200,000 active;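 active means inhibition above the campaign mean inhibition of all tested compounds plus 3 SD, cut at about 20% in these data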;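 further: 0% = DMSO wells given NPY plus isoproterenol and 100% = isoproterenol alone without NPY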
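Test system – HEK293 Y1/CNG channel cell line · Also added – NPY agonist 25 nM, then isoproterenol 1 µM plus Ro 20-1724 25 µM · Compound dosing – one concentration, 3.6 µM, in 0.4% DMSO · Schedule – compound incubation 1 h at room temperature, readout 45 min post-stimulation · Technique – fluorescence, membrane potential probe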
Ins promoter up: MIN6 insulin promoter up-regulation; MIN6 insulin promoter-GFP reporter, high-content imaging; hits give high values; z-score at 5 µM; 0.3% of 190,000 active;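 active means z-score above 3 at 5 µM with at least 500 cells counted in the well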
* marks the source's active call; other numbers are inactive results; · = no result shown. Compounds with a hit are over-represented: about 2.5% of the library has one in this group of screens.

SMILES	NPY-Y2 PAM-ag	NPY Y2 blocker	INS promoter inh	NPY1 pot ag	NPY-Y1 antag	Ins promoter up
CCCCn1cnc2c(c(-c3ccccc3)c(-c3ccccc3)n2Cc2ccco2)c1=N	52.0*	·	·	51.6*	·	-2.04
CC(C)N(Cc1nc(-c2ccccc2)no1)C(=O)c1ccc2c(c1)OCO2	-15.2	7.2	-37.1	-36.7	7.2	·
Fc1ccccc1/C=C1\CCCC2=C1NC(=S)NC2c1ccccc1F (configuration not stated)	9.7	·	·	2.8	5.4	-0.73
CN(C)CCOc1nc(-c2ccccc2)nc2c1oc1ccccc12	69.0*	6.0	8.8	59.5*	-0.7	-0.5
CN(Cc1nc2ccccc2n1C)S(=O)(=O)c1ccc(F)cc1	5.0	3.7	93.3*	-17.6	3.3	-0.34
CCSc1nc(C2CC2)cc(-c2ccco2)c1C#N	-3.7	4.6	64.3	-14.0	7.4	-0.17
Cc1ccc(S(=O)(=O)c2c(C)nn(C(C)(C)C)c2OC(=O)C2CCCC2)cc1	15.1	0.6	81.8*	5.0	6.0	-0.07
CN(C)c1nc(Nn2cnnc2)nc(N(C)C)n1	-14.0	·	·	9.1	·	0.59
CC1(C)c2ccccc2N2CC(=O)NC21/C=C/c1ccco1 (configuration not stated)	-4.1	-3.0	0.0	-4.4	1.2	3.29*
COc1ccc2c(c1OC)C(=O)N1c3ccccc3C(=O)N(c3ccccc3)C21 (configuration not stated)	-11.5	23.0*	-88.9	1.2	17.9	-0.2
O=C(c1ccccc1F)N1CCN(c2cnn(-c3cccc(Cl)c3)c(=O)c2Cl)CC1	11.3	·	·	17.7	-5.6	-0.51
OCCN1CCN(CCOc2cccc(Cl)c2)CC1	7.1	2.3	·	20.1	3.4	-0.11
CC(=O)OC(C(=O)NCc1ccco1)c1cccnc1 (configuration not stated)	1.7	0.2	76.3*	9.4	-7.9	0.02
NC1=NC(c2cn[nH]c2-c2ccc(F)cc2)n2c(nc3ccccc32)N1 (configuration not stated)	-5.9	·	-109.1	-6.8	2.2	-0.04
Cc1ccc2c(C)nc(/N=C(\N)NC(=O)N3c4ccccc4Sc4ccccc43)nc2c1	3.2	1.5	80.0*	10.5	0.6	-0.9
Cc1ccc(OCC(=O)Nc2ccccc2-c2ccccc2)cc1	-35.5	7.2	·	-42.8	7.0	·
CS(=O)(=O)ON=C1CCN(S(=O)(=O)c2ccccc2)CC1	-5.1	·	·	2.9	4.5	3.51*
CC(=O)c1cc(-c2ccccc2)n(CC(=O)Nc2ccc(C)c(C)c2)c1C	-2.0	4.3	36.7	-3.4	0.4	-0.26
Cc1ccc(C)c(N2C(=O)CN=C2Nc2ccccc2Cl)c1	12.5	3.0	70.0	0.9	1.3	0.77
COCCOC(=O)c1[nH]c2c(c1C)C(=O)CC(c1cccs1)C2 (configuration not stated)	1.1	·	-154.1	-1.7	0.8	0.49
COc1ccc(C(C)=O)cc1COC(=O)CNC(=O)c1cc(C)cc(C)c1	3.8	1.1	0.0	-10.3	-1.6	0.02
Clc1ccc(-c2csc3ncnc(NCCN4CCOCC4)c23)cc1	-5.3	4.9	-7.1	1.3	-6.3	-0.83
N#Cc1nc(N2CCOCC2)nc(N2CCOCC2)n1	-6.1	1.3	·	-1.6	-0.3	3.26*
O=C(O)C(Cc1ccccc1)N1C(=O)/C(=C/c2cccc3ccccc23)SC1=S (configuration not stated)	-22.4	19.9*	21.7	-55.2	10.1	-0.33
Cc1cc2nc(CCN3CCOCC3)n(S(=O)(=O)c3ccc(C(C)(C)C)cc3)c2cc1C	-15.9	0.5	85.7*	-35.2	-2.2	-0.71
SMILES	NPY-Y2 PAM-ag	NPY Y2 blocker	INS promoter inh	NPY1 pot ag	NPY-Y1 antag	Ins promoter up
Cc1ccc(NC(=S)N/N=C/c2c(C)[nH]c3ccccc23)cc1	37.1*	·	·	51.3*	-10.6	-0.37
Cc1cccc(NC(=O)CSc2nnc(CNC(=O)c3ccc(S(=O)(=O)N(C)C)cc3)n2-c2cccc(C)c2)c1	12.7	-2.5	28.6	14.9	-8.7	0.73
CCOc1ccccc1NC(=O)Cc1ccccc1OC	2.1	1.7	81.2*	-14.9	4.3	-0.35
O=C(/C=C/c1cccc([N+](=O)[O-])c1)Nn1c(-c2ccccc2F)nc2ccccc2c1=O	-19.2	65.8*	6.2	-89.4	46.1*	0.08
N#C/C(=C\c1cccs1)c1nc2ccccc2[nH]1	1.3	3.1	85.2*	-1.5	2.7	0.05
CCCCN1C(=O)C2NN=C(C(=O)OC)C2C1=O (configuration not stated)	3.9	2.4	-64.3	-9.0	-1.1	1.64
